Assay results published in article PMC6889097 (Virologica Sinica, 2019).
pIC50: −log10 of the molar value. Where two headings read alike, the source gives them in different places. Marks after values point to notes of the source that are not given here.

Key:
CCL2 = test: cells; type: cell-based, human; settings: for pIC50: Homo sapiens
CXCL10 = test: cells; type: cell-based, human; settings: for pIC50: Homo sapiens, U-937, read-out: IC50 CXCL10
Cell viability = type: cell-based, human; settings: human; for CC50: U937 cells; for CC50 at 48 h: uninfected U937 cells
Summary of the method: (§1)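 Uninfected U937 cells, 40,000/well (1 × 10^6 cells/mL) in RPMI 1640 + 10% FBS, were incubated with serially diluted test compound in 384-well plates for 48 h at 37 ℃/5% CO2. After the plates were spun at 500 ×g for 3 min, supernatant was replaced with medium containing 20% MTS reagent for 1 h at 37 ℃. OD490 was read against reference OD630, and CC50 was derived.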

[1] = tested on: A/PuertoRico/8/1934 (H1N1) influenza virus; test: microbe, parasite or virus in culture; type: cell-based, influenza virus A/PuertoRico/8/1934 (H1N1)
[2] = tested on: lethal influenza virus infection; settings: mouse, cited from earlier work
U937 cells = test: Cell viability; type: cell-based, human; settings: 50% cytotoxic concentration, MTS assay, U937 cells; validation panel (Table 2)
Summary of the method: as §1

[3] = Influenza A virus, H1N1, U-937, read-out: IC50 NA

Row | Compound | CC50 (Cell viability) | In vivo: the protective effect of mice from lethal influenza infection [2] | IC50 NA [1] | reported effect on survival rate of influenza-infected mice ([2]; in vivo) | CC50 at 48 h (Cell viability) | IC50 CCL2 (CCL2) | IC50 CXCL10 (CXCL10) | also measured
1 | CC[C@@H]1/C=C(\C)C[C@H](C)C[C@H](OC)[C@H]2O[C@@](O)(C(=O)C(=O)N3CCCC[C@H]3C(=O)O[C@H](/C(C)=C/[C@@H]3CC[C@@H](O)[C@H](OC)C3)[C@H](C)[C@@H](O)CC1=O)[C@H](C)C[C@@H]2OC [Ascomycin, ascomycin] | 62 µM | + |  |  |  |  |  | pIC50 (CCL2; U-937, read-out: IC50 CCL2): 5.09; pIC50 (CXCL10): 5.00; antiviral effect in the U937 cell model (result in words) [1]: antiviral effects; pIC50 [1, 3]: 4.67
2 | CCOC(=O)N[C@@H]1CC[C@@H]2[C@@H](C1)C[C@H]1C(=O)O[C@H](C)[C@H]1[C@H]2/C=C/c1ccc(-c2cccc(F)c2)cn1 [Vorapaxar, vorapaxar] | > 80 µM | + | – (key: –: lower than 50% inhibition or not effective) | improve the survival rate and pathology |  |  |  | pIC50 (CCL2; U-937, read-out: IC50 CCL2): 5.28; pIC50 (CXCL10): 4.88
3 | O=C(O)C[C@H](O)C[C@H](O)/C=C/c1c(C2CC2)nc2ccccc2c1-c1ccc(F)cc1 [Pitavastatin] |  |  |  |  | > 90 µM |  |  | 
4 | NC(=O)c1ncn([C@@H]2O[C@H](CO)[C@@H](O)[C@H]2O)n1 [Ribavirin] | > 160 µM |  |  |  |  | – (key: –: lower than 50% inhibition or not effective) | – (key: –: lower than 50% inhibition or not effective) | antiviral effect in the U937 cell model (result in words) [1]: antiviral effects; pIC50 [1, 3]: 4.58
5 | CNCCCC1c2ccccc2C=Cc2ccccc21 [Protriptyline] |  |  |  |  | > 90 µM |  |  | 
6 | CC(C)Cc1ccc(C(C)C(=O)O)cc1 (stereo not shown) [Ibuprofen, ibuprofen] | > 50 µM |  | – (key: –: lower than 50% inhibition or not effective) |  |  | – (key: –: lower than 50% inhibition or not effective) | – (key: –: lower than 50% inhibition or not effective) | effect on the production of CCL2 in U937 cell model (result in words) (CCL2): no inhibitory effect; effect on the production of CXCL10 in U937 cell model (result in words) (CXCL10): no inhibitory effect
7 | CCC(C)(C)C(=O)O[C@H]1C[C@@H](C)C=C2C=C[C@H](C)[C@H](CC[C@@H]3C[C@@H](O)CC(=O)O3)[C@H]21 [Simvastatin] |  |  |  |  | 66.8 µM |  |  | 
8 | CCOC(=O)C1=C[C@@H](OC(CC)CC)[C@H](NC(C)=O)[C@@H](N)C1 [Oseltamivir] |  | + |  |  |  | – (key: –: lower than 50% inhibition or not effective) | – (key: –: lower than 50% inhibition or not effective) | CC50 (U937 cells): > 100 µM; antiviral effect in the U937 cell model (result in words) [1]: antiviral effects; pIC50 ([1]; read-out: IC50 NA): 6.24
9 | CC(C)n1c(/C=C/C(O)CC(O)CC(=O)O)c(-c2ccc(F)cc2)c2ccccc21 (stereo not shown) [Fluvastatin] |  |  |  |  | > 90 µM |  |  | 
10 | CC(C)Oc1ccc(-c2nc(-c3cccc4c3CC[C@@H]4NCCO)no2)cc1C#N [Ozanimod, ozanimod] | 26 µM | + | – (key: –: lower than 50% inhibition or not effective) | improve the survival rate and pathology |  |  |  | pIC50 (CCL2; U-937, read-out: IC50 CCL2): 5.11; pIC50 (CXCL10): 4.97
11 | C=CC(=O)N1CCC[C@@H](n2nc(-c3ccc(Oc4ccccc4)cc3)c3c(N)ncnc32)C1 [Ibrutinib, ibrutinib] | 26.5 µM | +^i | –^h (key: –: lower than 50% inhibition or not effective) | improve the survival rate and pathology |  |  |  | pIC50 (CCL2; U-937, read-out: IC50 CCL2): 6.21; pIC50 (CXCL10): 6.02; reported protection of mice from lethal influenza infection ([2]; in vivo): protect mice from lethal influenza infection
12 | C[C@H]1COc2c(N3CCN(C)CC3)c(F)cc3c(=O)c(C(=O)O)cn1c23 [Levofloxacin] |  |  |  |  | > 90 µM |  |  | pIC50 (CCL2; U-937, 48 h, read-out: IC50 CCL2): ≥ 5.00; reported survival rate in mice infected with the H1N1 PR8 virus ([2]; in vivo): increased the survival rate
13 | Cc1nc(Nc2ncc(C(=O)Nc3c(C)cccc3Cl)s2)cc(N2CCN(CCO)CC2)n1 [Dasatinib] |  |  |  |  | > 90 µM |  |  | 
14 | CN(CCOc1ccc(CC2SC(=O)NC2=O)cc1)c1ccccn1 (stereo not shown) [Rosiglitazone, rosiglitazone] | > 100 µM | + | – (key: –: lower than 50% inhibition or not effective) | improve the survival rate and pathology |  | – (key: –: lower than 50% inhibition or not effective) | – (key: –: lower than 50% inhibition or not effective) | 
15 | Cc1ccc(-c2ncc(Cl)cc2-c2ccc(S(C)(=O)=O)cc2)cn1 [Etoricoxib, etoricoxib] | > 50 µM | ±^j | – (key: –: lower than 50% inhibition or not effective) | no improvement on the survival rate |  | – (key: –: lower than 50% inhibition or not effective) | – (key: –: lower than 50% inhibition or not effective) | effect on the production of CCL2 in U937 cell model (result in words) (CCL2): no inhibitory effect; effect on the production of CXCL10 in U937 cell model (result in words) (CXCL10): no inhibitory effect
